{
  "source": "ChEMBL document CHEMBL5303300",
  "about": "“EUbOPEN Chemogenomics Library - Multiplex” (2023)",
  "key": {"HEK-293T": {"tested_on": "HEK-293T", "assay": "Multiplex assay against HEK293T", "assay_type": "toxicity, cell-based", "conditions": "human, number of replicates 2", "method_in_brief": "(§1)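 Imaging took place on a CQ1 microscope at 37°C and 5% CO2 once compound had been added to live cells stained at seeding with Hoechst33342, BioTracker Green Microtubule Cytoskeleton Dye, MitoTracker Red and Annexin V Alexa Fluor 680. CellPathfinder machine-learning gating classed cells as Hoechst high-intensity objects or normal cells, classed normal cells as having healthy, pyknosed or fragmented nuclei, and classed pyknosed cells as mitotic or apoptotic. Tubulin, mitochondrial-mass and membrane-permeability phenotypes are per cents of the healthy-nucleus cells.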"}, "U2OS": {"tested_on": "U2OS", "assay": "Multiplex assay against U2OS", "assay_type": "toxicity, cell-based", "conditions": "human, number of replicates 2", "method_in_brief": "as §1"}, "[1]": {"conditions": "24 h, 1 µM, compound concentration 1 uM"}, "[2]": {"conditions": "24 h, 10 µM, compound concentration 10 uM"}, "[3]": {"conditions": "48 h, 1 µM, compound concentration 1 uM"}, "[4]": {"conditions": "48 h, 10 µM, compound concentration 10 uM"}, "[5]": {"conditions": "12 h, 1 µM, compound concentration 1 uM"}, "[6]": {"conditions": "12 h, 10 µM, compound concentration 10 uM"}},
  "note": "Values joined by “and” are separate entries in the source; they are usually repeats but may differ in a detail not shown here. Equal values may be shown once.",
  "data": [
    {"smiles": "CN(C)C/C=C/C(=O)Nc1ccc(C(=O)N2CCCC(Nc3ncc(Cl)c(-c4c[nH]c5ccccc45)n3)C2)cc1", "note": "(configuration not stated)", "values": [
      {"measurement": "Population Mitochondria Different-Phenotype (%)", "setting": "HEK-293T; [1]", "value": "68% and 60%"},
      {"measurement": "Population Mitotic Cells (%)", "setting": "HEK-293T; [1]", "value": "26% and 25%"},
      {"measurement": "Population Normal (%)", "setting": "HEK-293T; [1]", "value": "82% and 80%"},
      {"measurement": "Population Pyknosed Nuclei (%)", "setting": "HEK-293T; [1]", "value": "17% and 20%"},
      {"measurement": "Population Tubulin-Different-Phenotype (%)", "setting": "HEK-293T; [1]", "value": "80% and 68%"},
      {"measurement": "Total Cell Count", "setting": "HEK-293T; [1]", "value": "318 and 268"},
      {"measurement": "Population Apoptotic (%)", "setting": "HEK-293T; [2]", "value": "89% and 91%"},
      {"measurement": "Population Fragmented Nuclei (%)", "setting": "HEK-293T; [2]", "value": "7% and 10%"},
      {"measurement": "Population Healthy Nuclei (%)", "setting": "HEK-293T; [2]", "value": "75% and 71%"},
      {"measurement": "Population Hoechst High Intensity Objects (%)", "setting": "HEK-293T; [2]", "value": "28% and 25%"},
      {"measurement": "Population Membrane Permeable-Phenotype (%)", "setting": "HEK-293T; [2]", "value": "5% and 2%"},
      {"measurement": "Population Mitochondria Different-Phenotype (%)", "setting": "HEK-293T; [2]", "value": "78% and 79%"},
      {"measurement": "Population Mitotic Cells (%)", "setting": "HEK-293T; [2]", "value": "10% and 8%"},
      {"measurement": "Population Normal (%)", "setting": "HEK-293T; [2]", "value": "71% and 74%"},
      {"measurement": "Population Pyknosed Nuclei (%)", "setting": "HEK-293T; [2]", "value": 17, "unit": "%"},
      {"measurement": "Population Tubulin-Different-Phenotype (%)", "setting": "HEK-293T; [2]", "value": "88% and 86%"},
      {"measurement": "Total Cell Count", "setting": "HEK-293T; [2]", "value": "313 and 357"},
      {"measurement": "Population Apoptotic (%)", "setting": "HEK-293T; [3]", "value": "85% and 78%"},
      {"measurement": "Population Fragmented Nuclei (%)", "setting": "HEK-293T; [3]", "value": "9% and 4%"},
      {"measurement": "Population Healthy Nuclei (%)", "setting": "HEK-293T; [3]", "value": "75% and 77%"},
      {"measurement": "Population Hoechst High Intensity Objects (%)", "setting": "HEK-293T; [3]", "value": "22% and 15%"},
      {"measurement": "Population Membrane Permeable-Phenotype (%)", "setting": "HEK-293T; [3]", "value": "0% and 1%"},
      {"measurement": "Population Mitochondria Different-Phenotype (%)", "setting": "HEK-293T; [3]", "value": "76% and 69%"},
      {"measurement": "Population Mitotic Cells (%)", "setting": "HEK-293T; [3]", "value": "14% and 21%"},
      {"measurement": "Population Normal (%)", "setting": "HEK-293T; [3]", "value": "77% and 84%"},
      {"measurement": "Population Pyknosed Nuclei (%)", "setting": "HEK-293T; [3]", "value": "15% and 17%"},
      {"measurement": "Population Tubulin-Different-Phenotype (%)", "setting": "HEK-293T; [3]", "value": "81% and 77%"},
      {"measurement": "Total Cell Count", "setting": "HEK-293T; [3]", "value": "284 and 272"},
      {"measurement": "Population Apoptotic (%)", "setting": "HEK-293T; [4]", "value": "75% and 83%"},
      {"measurement": "Population Fragmented Nuclei (%)", "setting": "HEK-293T; [4]", "value": "8% and 17%"},
      {"measurement": "Population Healthy Nuclei (%)", "setting": "HEK-293T; [4]", "value": 54, "unit": "%"},
      {"measurement": "Population Hoechst High Intensity Objects (%)", "setting": "HEK-293T; [4]", "value": "24% and 26%"},
      {"measurement": "Population Membrane Permeable-Phenotype (%)", "setting": "HEK-293T; [4]", "value": "1% and 5%"},
      {"measurement": "Population Mitochondria Different-Phenotype (%)", "setting": "HEK-293T; [4]", "value": "75% and 70%"},
      {"measurement": "Population Mitotic Cells (%)", "setting": "HEK-293T; [4]", "value": "25% and 16%"},
      {"measurement": "Population Normal (%)", "setting": "HEK-293T; [4]", "value": "75% and 73%"},
      {"measurement": "Population Pyknosed Nuclei (%)", "setting": "HEK-293T; [4]", "value": "36% and 28%"},
      {"measurement": "Population Tubulin-Different-Phenotype (%)", "setting": "HEK-293T; [4]", "value": "83% and 82%"},
      {"measurement": "Total Cell Count", "setting": "HEK-293T; [4]", "value": "362 and 446"},
      {"measurement": "Population Apoptotic (%)", "setting": "U2OS; [5]", "value": "28% and 47%"},
      {"measurement": "Population Healthy Nuclei (%)", "setting": "U2OS; [5]", "value": "61% and 77%"},
      {"measurement": "Population Hoechst High Intensity Objects (%)", "setting": "U2OS; [5]", "value": 0, "unit": "%"},
      {"measurement": "Population Membrane Permeable-Phenotype (%)", "setting": "U2OS; [5]", "value": "7% and 3%"},
      {"measurement": "Population Mitochondria Different-Phenotype (%)", "setting": "U2OS; [5]", "value": 3, "unit": "%"},
      {"measurement": "Population Mitotic Cells (%)", "setting": "U2OS; [5]", "value": "71% and 52%"},
      {"measurement": "Population Normal (%)", "setting": "U2OS; [5]", "value": 100, "unit": "%"},
      {"measurement": "Population Pyknosed Nuclei (%)", "setting": "U2OS; [5]", "value": "16% and 15%"},
      {"measurement": "Population Tubulin-Different-Phenotype (%)", "setting": "U2OS; [5]", "value": "88% and 93%"},
      {"measurement": "Population Apoptotic (%)", "setting": "U2OS; [6]", "value": "66% and 86%"},
      {"measurement": "Population Fragmented Nuclei (%)", "setting": "U2OS; [6]", "value": "20% and 10%"},
      {"measurement": "Population Healthy Nuclei (%)", "setting": "U2OS; [6]", "value": "44% and 40%"},
      {"measurement": "Population Hoechst High Intensity Objects (%)", "setting": "U2OS; [6]", "value": 0, "unit": "%"},
      {"measurement": "Population Membrane Permeable-Phenotype (%)", "setting": "U2OS; [6]", "value": "0% and 22%"},
      {"measurement": "Population Mitotic Cells (%)", "setting": "U2OS; [6]", "value": "33% and 13%"},
      {"measurement": "Population Normal (%)", "setting": "U2OS; [6]", "value": "100% and 99%"},
      {"measurement": "Population Pyknosed Nuclei (%)", "setting": "U2OS; [6]", "value": "36% and 48%"},
      {"measurement": "Population Tubulin-Different-Phenotype (%)", "setting": "U2OS; [6]", "value": "81% and 57%"},
      {"measurement": "Population Apoptotic (%)", "setting": "U2OS; [1]", "value": "70% and 76%"},
      {"measurement": "Population Fragmented Nuclei (%)", "setting": "U2OS; [1]", "value": "19% and 8%"},
      {"measurement": "Population Healthy Nuclei (%)", "setting": "U2OS; [1]", "value": "52% and 67%"},
      {"measurement": "Population Hoechst High Intensity Objects (%)", "setting": "U2OS; [1]", "value": 0, "unit": "%"},
      {"measurement": "Population Membrane Permeable-Phenotype (%)", "setting": "U2OS; [1]", "value": "10% and 3%"},
      {"measurement": "Population Mitochondria Different-Phenotype (%)", "setting": "U2OS; [1]", "value": "0% and 1%"},
      {"measurement": "Population Mitotic Cells (%)", "setting": "U2OS; [1]", "value": "30% and 23%"},
      {"measurement": "Population Normal (%)", "setting": "U2OS; [1]", "value": 100, "unit": "%"},
      {"measurement": "Population Pyknosed Nuclei (%)", "setting": "U2OS; [1]", "value": "27% and 23%"},
      {"measurement": "Population Tubulin-Different-Phenotype (%)", "setting": "U2OS; [1]", "value": "89% and 95%"},
      {"measurement": "Population Apoptotic (%)", "setting": "U2OS; [2]", "value": "93% and 80%"},
      {"measurement": "Population Fragmented Nuclei (%)", "setting": "U2OS; [2]", "value": "8% and 17%"},
      {"measurement": "Population Hoechst High Intensity Objects (%)", "setting": "U2OS; [2]", "value": "5% and 0%"},
      {"measurement": "Population Membrane Permeable-Phenotype (%)", "setting": "U2OS; [2]", "value": "58% and 22%"},
      {"measurement": "Population Normal (%)", "setting": "U2OS; [2]", "value": "94% and 100%"},
      {"measurement": "Population Pyknosed Nuclei (%)", "setting": "U2OS; [2]", "value": "80% and 43%"},
      {"measurement": "Population Tubulin-Different-Phenotype (%)", "setting": "U2OS; [2]", "value": "76% and 100%"},
      {"measurement": "Population Apoptotic (%)", "setting": "U2OS; [3]", "value": "90% and 83%"},
      {"measurement": "Population Fragmented Nuclei (%)", "setting": "U2OS; [3]", "value": "12% and 7%"},
      {"measurement": "Population Healthy Nuclei (%)", "setting": "U2OS; [3]", "value": "74% and 75%"},
      {"measurement": "Population Hoechst High Intensity Objects (%)", "setting": "U2OS; [3]", "value": 0, "unit": "%"},
      {"measurement": "Population Membrane Permeable-Phenotype (%)", "setting": "U2OS; [3]", "value": "3% and 5%"},
      {"measurement": "Population Mitochondria Different-Phenotype (%)", "setting": "U2OS; [3]", "value": "1% and 3%"},
      {"measurement": "Population Mitotic Cells (%)", "setting": "U2OS; [3]", "value": "10% and 16%"},
      {"measurement": "Population Normal (%)", "setting": "U2OS; [3]", "value": 100, "unit": "%"},
      {"measurement": "Population Pyknosed Nuclei (%)", "setting": "U2OS; [3]", "value": "13% and 16%"},
      {"measurement": "Population Tubulin-Different-Phenotype (%)", "setting": "U2OS; [3]", "value": "98% and 97%"},
      {"measurement": "Population Apoptotic (%)", "setting": "U2OS; [4]", "value": "92% and 69%"},
      {"measurement": "Population Healthy Nuclei (%)", "setting": "U2OS; [4]", "value": "13% and 20%"},
      {"measurement": "Population Hoechst High Intensity Objects (%)", "setting": "U2OS; [4]", "value": "1% and 0%"},
      {"measurement": "Population Membrane Permeable-Phenotype (%)", "setting": "U2OS; [4]", "value": "91% and 40%"},
      {"measurement": "Population Mitochondria Different-Phenotype (%)", "setting": "U2OS; [4]", "value": "83% and 60%"},
      {"measurement": "Population Normal (%)", "setting": "U2OS; [4]", "value": "98% and 100%"},
      {"measurement": "Population Pyknosed Nuclei (%)", "setting": "U2OS; [4]", "value": "79% and 52%"},
      {"measurement": "Population Tubulin-Different-Phenotype (%)", "setting": "U2OS; [4]", "value": 100, "unit": "%"}
    ]}
  ]
}
